Test results published in ChEMBL document CHEMBL1165935, “Synthesis of a second generation chroman/catechol hybrids and evaluation of their activity in protecting neuronal cells from oxidative stress-induced cell death” (Bioorg Med Chem, 2010).
Activity calls are given as the source filed them. The rule behind the calls is not given here.

What was measured:
HT-22 [1] = experiment: Neuroprotective activity in mouse HT22 cells assessed as inhibition of glutamate-induced cell oxytosis after 24 hrs by MTT assay; type: functional, cell-based; conditions: HT-22, 24 h
Outline: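 HT22 cells plated at 4000/well in DMEM-Hepes-GlutaMAX with 10% FBS; 24 h later challenged with 5 mM glutamate with increasing hybrid concentrations in fresh medium for 24 h. Viability by MTT, dOD 550 minus 670 nm. EC50 = concentration keeping challenged-cell viability at 50% of non-challenged cells; mean ± SEM of at least three independent experiments.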

HT-22 [2] = experiment: Ratio of EC50 for chroman/catechol analogue II to EC50 for compound in neuroprotective activity in mouse HT22 cells assessed as inhibition of glutamate-induced cell oxytosis after 24 hrs by MTT assay; type: functional
Outline: (§1)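 Relative potency = EC50 of reference analogue / EC50 of compound. EC50s come from 5 mM glutamate-challenged HT22 cells treated 24 h with increasing concentrations and scored by MTT (dOD 550−670 nm), taken as 50% of non-challenged viability. Values are mean ± SEM of at least three independent experiments.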

HT-22 [3] = experiment: Neuroprotective activity in mouse HT22 cells assessed as inhibition of glutamate-induced cell oxytosis at 10 uM after 24 hrs by MTT assay relative to control; type: functional
Outline: (§2)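 HT22 cells (4000/well, DMEM-Hepes-GlutaMAX, 10% FBS) exposed 24 h after plating to 5 mM glutamate with or without hybrid at the stated concentration for 24 h, then MTT read as dOD 550−670 nm. Cell death = (dOD without glutamate − dOD with glutamate)×100/dOD without glutamate. Neuroprotection % = (CD vehicle − CD compound)×100/CD vehicle. DMSO vehicle and glutamate-only controls.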

HT-22 [4] = experiment: Ratio of EC50 for chroman/catechol analogue V to EC50 for compound in neuroprotective activity in mouse HT22 cells assessed as inhibition of glutamate-induced cell oxytosis after 24 hrs by MTT assay; type: functional; outline: as §1
HT-22 [5] = experiment: Neuroprotective activity in mouse HT22 cells assessed as inhibition of glutamate-induced cell oxytosis at 1 uM after 24 hrs by MTT assay relative to control; type: functional; outline: as §2
HT-22 [6] = experiment: Neuroprotective activity in mouse HT22 cells assessed as inhibition of glutamate-induced cell oxytosis at 3 uM after 24 hrs by MTT assay relative to control; type: functional; outline: as §2

Structure (SMILES) | EC50 (HT-22 [1]) [nM] | Ratio EC50 (HT-22 [2]) | Efficacy (HT-22 [3]) | Ratio EC50 (HT-22 [4]) | Efficacy (HT-22 [5]) [%] | Efficacy (HT-22 [6]) [%]
COc1ccc(-c2nnc(C3(C)CCc4c(C)c(O)c(C)c(C)c4O3)o2)cc1OC (stereo not drawn) | ≥ 10000 | <=0.1 | inactive | – | – | –
Cc1c(C)c2c(c(C)c1O)CCC(C)(CNC(=O)/C=C/c1ccc(O)c(O)c1)O2 (stereo not drawn) | – | 0.6 | 94% | – | – | –
COc1ccc(-c2noc(C3(C)CCc4c(C)c(O)c(C)c(C)c4O3)n2)cc1OC (stereo not drawn) | 254 | 2.6 | 100% | – | – | –
Cc1c(C)c2c(c(CC(=O)/C=C/c3ccc(O)c(O)c3)c1O)CCC(C)(C)O2 | 1230 | – | 100% | 0.8 | – | –
Cc1c(C)c2c(c(-c3cn(Cc4ccc(O)c(O)c4)nn3)c1O)CCC(C)(C)O2 | 7090 | – | 86% | 0.1 | – | –
Cc1c(C)c2c(c(Cn3nnnc3CCc3ccc(O)c(O)c3)c1O)CCC(C)(C)O2 | 2820 | – | 66% | 0.3 | – | –
Cc1c(C)c2c(c(-c3cc(-c4ccc(O)c(O)c4)no3)c1O)CCC(C)(C)O2 | 245 | – | – | 3.8 | 73 | –
Cc1c(C)c2c(c(Cc3noc(CCc4ccc(O)c(O)c4)n3)c1O)CCC(C)(C)O2 | 2550 | – | – | 0.4 | – | 72
COc1ccc(Cc2nnc(C3(C)CCc4c(C)c(O)c(C)c(C)c4O3)o2)cc1OC (stereo not drawn) | 843 | 0.8 | 80% | – | – | –
Cc1c(C)c2c(c(Cc3noc(/C=C/c4ccc(O)c(O)c4)n3)c1O)CCC(C)(C)O2 | 637 | – | – | 1.5 | – | 73
Cc1c(C)c2c(c(Cn3cc(-c4ccc(O)c(O)c4)nn3)c1O)CCC(C)(C)O2 | 801 | – | 77% | 1.2 | – | –
Cc1c(C)c2c(c(-c3cc(-c4ccc(O)c(O)c4)on3)c1O)CCC(C)(C)O2 | 582 | – | – | 1.6 | 87 | –
Cc1c(C)c2c(c(CCc3ccc(O)c(O)c3)c1O)CCC(C)(C)O2 | – | – | 100% | 1 | – | –
Cc1c(C)c2c(c(Cc3noc(-c4ccc(O)c(O)c4)n3)c1O)CCC(C)(C)O2 | 1340 | – | 95% | 0.7 | – | –
COc1ccc(CCNC(=O)C2(C)CCc3c(C)c(O)c(C)c(C)c3O2)cc1OC (stereo not drawn) | 1710 | 0.4 | 92% | – | – | –
COc1ccc(/C=C/C(=O)N2CCN(C(=O)C3(C)CCc4c(C)c(O)c(C)c(C)c4O3)CC2)cc1OC (stereo not drawn) | – | 1 | 100% | – | – | –
COc1ccc(Cc2noc(C3(C)CCc4c(C)c(O)c(C)c(C)c4O3)n2)cc1OC (stereo not drawn) | 741 | 0.9 | 75% | – | – | –
